In ChEMBL document CHEMBL4699432, “Rational design, synthesis and testing of novel tricyclic topoisomerase inhibitors for the treatment of bacterial infections part 1” (RSC Med Chem, 2020):
In brackets after ≈: the same amount, converted by molar mass.

Assays:
Streptococcus pneumoniae = experiment: Antibacterial activity against Streptococcus pneumoniae ATCC 49619 assessed as reduction in bacterial growth by CLSI method based broth microdilution assay; format: functional
How it was run: (§1)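 MIC by broth microdilution following CLSI guidelines for culturing and susceptibility testing; each determination run in triplicate. Agar dilution was used instead only ahead of frequency-of-resistance work.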

Staphylococcus aureus [1] = experiment: Antibacterial activity against Staphylococcus aureus ATCC 29213 assessed as reduction in bacterial growth by CLSI method based broth microdilution assay; format: functional
Cytochrome P450 3A4 = Cytochrome P450 3A4 (Homo sapiens, UniProt P08684); experiment: Inhibition of CYP3A4 (unknown origin)
Staphylococcus aureus [2] = experiment: Antibacterial activity against methicillin-resistant Staphylococcus aureus NRS74 assessed as reduction in bacterial growth by CLSI method based broth microdilution assay; format: functional
Cytochrome P450 1A2 = target: T1, Cytochrome P450 1A2 (Homo sapiens, UniProt P05177); experiment: Inhibition of CYP1A2 (unknown origin)
T1 sequence (P05177 whole entry): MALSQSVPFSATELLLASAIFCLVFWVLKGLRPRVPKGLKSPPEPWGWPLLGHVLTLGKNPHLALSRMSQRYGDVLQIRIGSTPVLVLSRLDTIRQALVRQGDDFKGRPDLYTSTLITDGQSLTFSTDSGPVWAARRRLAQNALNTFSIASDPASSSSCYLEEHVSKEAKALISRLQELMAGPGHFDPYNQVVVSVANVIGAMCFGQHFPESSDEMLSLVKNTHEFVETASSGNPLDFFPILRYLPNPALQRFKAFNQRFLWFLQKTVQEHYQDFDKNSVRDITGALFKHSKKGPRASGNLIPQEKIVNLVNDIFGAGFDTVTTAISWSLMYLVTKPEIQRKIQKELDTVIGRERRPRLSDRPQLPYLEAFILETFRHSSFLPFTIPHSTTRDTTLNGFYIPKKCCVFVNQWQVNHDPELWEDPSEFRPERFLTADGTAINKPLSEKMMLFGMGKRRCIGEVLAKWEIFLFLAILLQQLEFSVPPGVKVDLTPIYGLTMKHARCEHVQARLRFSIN

Cytochrome P450 2C9 = Cytochrome P450 2C9 (Homo sapiens, UniProt P11712); experiment: Inhibition of CYP2C9 (unknown origin)
Staphylococcus aureus [3] = experiment: Antibacterial activity against methicillin-resistant Staphylococcus aureus VRS8 assessed as reduction in bacterial growth by CLSI method based broth microdilution assay; format: functional
Cytochrome P450 2D6 = Cytochrome P450 2D6 (Homo sapiens, UniProt P10635); experiment: Inhibition of CYP2D6 (unknown origin)
[4] = Cytotoxicity against human HepG2 cells; format: cell-based
Cytochrome P450 2C19 = Cytochrome P450 2C19 (Homo sapiens, UniProt P33261); experiment: Inhibition of CYP2C19 (unknown origin)
[5] = Thermodynamic solubility of compound at physiological pH; format: physicochemical; conditions: read-out: Therm_solubility
[6] = Lipophilicity, logD of the compound at pH 7.4; format: physicochemical; conditions: buffer
Staphylococcus aureus [7] = experiment: Antibacterial activity against fluoroquinolone and multidrug-resistant Staphylococcus aureus assessed as reduction in bacterial growth by CLSI method based broth microdilution assay; format: functional
How it was run: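 Run to CLSI guidelines by broth microdilution, in triplicate. Growth was read to give the MIC.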

Neisseria gonorrhoeae = experiment: Antibacterial activity against Neisseria gonorrhoeae assessed as reduction in bacterial growth by CLSI method based broth microdilution assay; format: functional; how it was run: as §1
hERG (KCNH2) = hERG (KCNH2) (Homo sapiens, UniProt Q12809); experiment: Inhibition of human ERG at 100 uM relative to control
[8] = target: Voltage-gated inwardly rectifying potassium channel KCNH2 (Homo sapiens, UniProt Q12809)
Sequence of Voltage-gated inwardly rectifying potassium channel KCNH2 (Q12809 whole entry): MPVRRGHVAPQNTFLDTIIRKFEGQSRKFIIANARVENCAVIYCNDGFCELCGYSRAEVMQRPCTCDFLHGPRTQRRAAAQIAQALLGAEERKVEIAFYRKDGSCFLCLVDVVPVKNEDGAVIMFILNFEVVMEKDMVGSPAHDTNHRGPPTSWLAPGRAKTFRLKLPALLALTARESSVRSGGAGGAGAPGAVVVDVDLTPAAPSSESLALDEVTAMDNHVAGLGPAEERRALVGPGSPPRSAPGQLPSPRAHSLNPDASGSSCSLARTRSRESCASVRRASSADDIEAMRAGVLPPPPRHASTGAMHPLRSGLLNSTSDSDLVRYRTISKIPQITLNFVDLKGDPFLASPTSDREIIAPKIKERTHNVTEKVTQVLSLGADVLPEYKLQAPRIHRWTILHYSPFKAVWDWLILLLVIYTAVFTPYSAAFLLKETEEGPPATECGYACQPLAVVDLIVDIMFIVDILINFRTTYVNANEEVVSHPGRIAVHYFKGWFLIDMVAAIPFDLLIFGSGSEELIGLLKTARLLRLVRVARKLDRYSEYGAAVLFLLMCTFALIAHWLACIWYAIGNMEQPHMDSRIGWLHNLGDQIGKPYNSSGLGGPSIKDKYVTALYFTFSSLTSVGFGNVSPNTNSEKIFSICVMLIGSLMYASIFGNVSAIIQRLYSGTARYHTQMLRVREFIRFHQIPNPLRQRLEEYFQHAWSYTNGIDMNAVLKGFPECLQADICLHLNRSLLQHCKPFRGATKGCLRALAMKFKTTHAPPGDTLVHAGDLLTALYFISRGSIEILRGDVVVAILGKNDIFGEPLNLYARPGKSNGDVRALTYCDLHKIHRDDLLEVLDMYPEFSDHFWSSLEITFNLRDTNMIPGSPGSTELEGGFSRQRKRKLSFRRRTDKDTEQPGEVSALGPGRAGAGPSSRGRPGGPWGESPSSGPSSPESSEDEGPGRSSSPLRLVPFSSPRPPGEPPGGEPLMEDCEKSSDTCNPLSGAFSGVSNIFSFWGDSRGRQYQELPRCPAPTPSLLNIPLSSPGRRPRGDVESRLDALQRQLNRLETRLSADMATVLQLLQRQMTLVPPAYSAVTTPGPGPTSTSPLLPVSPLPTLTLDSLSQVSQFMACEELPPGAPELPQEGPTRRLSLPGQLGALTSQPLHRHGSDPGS

Sequence of Cytochrome P450 2D6 (P10635 whole entry): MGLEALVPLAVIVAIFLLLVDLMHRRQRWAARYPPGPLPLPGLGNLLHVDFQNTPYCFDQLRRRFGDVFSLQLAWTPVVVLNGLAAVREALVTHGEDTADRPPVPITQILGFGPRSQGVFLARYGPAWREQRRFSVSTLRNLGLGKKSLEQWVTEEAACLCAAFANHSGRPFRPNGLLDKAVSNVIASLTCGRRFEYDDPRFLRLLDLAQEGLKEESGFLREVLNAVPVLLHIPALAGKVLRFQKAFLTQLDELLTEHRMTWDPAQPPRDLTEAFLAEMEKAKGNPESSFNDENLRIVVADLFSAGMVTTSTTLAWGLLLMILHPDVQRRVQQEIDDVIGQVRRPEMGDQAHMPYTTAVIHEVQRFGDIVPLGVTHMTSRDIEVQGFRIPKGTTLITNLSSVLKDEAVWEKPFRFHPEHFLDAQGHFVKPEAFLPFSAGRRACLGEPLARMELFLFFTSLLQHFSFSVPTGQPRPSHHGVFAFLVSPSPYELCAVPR
Sequence of Cytochrome P450 2C9 (P11712 whole entry): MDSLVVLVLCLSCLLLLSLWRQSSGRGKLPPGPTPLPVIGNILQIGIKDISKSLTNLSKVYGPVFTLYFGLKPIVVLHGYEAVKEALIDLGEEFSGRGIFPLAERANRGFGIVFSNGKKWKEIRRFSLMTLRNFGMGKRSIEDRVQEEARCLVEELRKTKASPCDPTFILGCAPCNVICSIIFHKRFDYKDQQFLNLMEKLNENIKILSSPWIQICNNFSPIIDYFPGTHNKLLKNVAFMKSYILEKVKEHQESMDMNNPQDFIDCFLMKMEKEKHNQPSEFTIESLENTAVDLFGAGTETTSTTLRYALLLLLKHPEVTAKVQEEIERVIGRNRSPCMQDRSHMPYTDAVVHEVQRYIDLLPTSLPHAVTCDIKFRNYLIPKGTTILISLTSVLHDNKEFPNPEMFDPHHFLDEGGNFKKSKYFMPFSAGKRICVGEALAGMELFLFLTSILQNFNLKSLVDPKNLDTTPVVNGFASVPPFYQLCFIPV
Sequence of Cytochrome P450 2C19 (P33261 whole entry): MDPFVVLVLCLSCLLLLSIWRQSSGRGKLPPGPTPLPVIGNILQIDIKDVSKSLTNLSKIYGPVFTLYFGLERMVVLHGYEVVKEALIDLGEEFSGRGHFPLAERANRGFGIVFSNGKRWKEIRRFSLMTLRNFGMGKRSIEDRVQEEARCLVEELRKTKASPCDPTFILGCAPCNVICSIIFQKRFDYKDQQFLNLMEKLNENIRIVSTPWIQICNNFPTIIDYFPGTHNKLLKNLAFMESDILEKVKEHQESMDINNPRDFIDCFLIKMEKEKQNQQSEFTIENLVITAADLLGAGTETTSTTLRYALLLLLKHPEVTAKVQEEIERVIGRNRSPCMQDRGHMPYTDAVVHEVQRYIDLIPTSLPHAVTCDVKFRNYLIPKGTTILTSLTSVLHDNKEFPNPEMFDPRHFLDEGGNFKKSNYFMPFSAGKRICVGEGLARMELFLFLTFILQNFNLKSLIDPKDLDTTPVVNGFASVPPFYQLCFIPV
Sequence of Cytochrome P450 3A4 (P08684 whole entry): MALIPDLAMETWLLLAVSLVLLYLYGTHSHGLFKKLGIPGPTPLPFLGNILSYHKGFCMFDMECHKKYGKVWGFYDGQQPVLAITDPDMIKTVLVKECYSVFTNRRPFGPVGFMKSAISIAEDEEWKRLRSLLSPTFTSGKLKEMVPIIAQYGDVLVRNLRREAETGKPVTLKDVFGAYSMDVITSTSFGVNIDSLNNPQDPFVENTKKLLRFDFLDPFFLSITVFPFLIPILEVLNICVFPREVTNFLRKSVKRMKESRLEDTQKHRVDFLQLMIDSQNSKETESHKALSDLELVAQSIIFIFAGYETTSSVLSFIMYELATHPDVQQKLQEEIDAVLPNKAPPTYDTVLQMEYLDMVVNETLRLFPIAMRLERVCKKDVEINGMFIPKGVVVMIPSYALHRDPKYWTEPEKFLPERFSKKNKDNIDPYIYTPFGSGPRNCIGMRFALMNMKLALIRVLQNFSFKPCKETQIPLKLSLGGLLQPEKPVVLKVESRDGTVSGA
Sequence of hERG (KCNH2) (Q12809 whole entry): as the sequence (Q12809 whole entry) above

| SMILES | MIC (Streptococcus pneumoniae) [µg/mL] | MIC (Staphylococcus aureus [1]) [µg/mL] | CC50 [4] [µg/mL] | solubility thermodynamic [5] | logD [6] | further results |
| --- | --- | --- | --- | --- | --- | --- |
| Cc1c(-c2ccc(N)nn2)ccc2c3ocnc3c(=O)n(C3CC3)c12 | > 64 | > 64 | – | – | – | – |
| Cc1c(-c2ccc3[nH]ncc3c2)ccc2c3oc(CN)nc3c(=O)n(C3CC3)c12 | – | 0.06 (≈ 0.156 µM) | 32 (≈ 83 µM) | 10 µg/mL | – | IC50 (Cytochrome P450 3A4): 1.3 µM; MIC (Staphylococcus aureus [2]): 0.5 µg/mL (≈ 1.3 µM); IC50 (Cytochrome P450 1A2): 12.3 µM; IC50 (Cytochrome P450 2C9): 0.2 µM; MIC (Staphylococcus aureus [3]): 2 µg/mL (≈ 5.19 µM); IC50 (Cytochrome P450 2D6): 12.7 µM; IC50 (Cytochrome P450 2C19): 0.8 µM |
| Cc1c(-c2ccc3[nH]c(N)nc3c2)ccc2c3ocnc3c(=O)n(C3CC3)c12 | 0.25 (≈ 0.673 µM) | 0.25 (≈ 0.673 µM) | > 32 | 16 µg/mL | 2.52 | – |
| Cc1c(-c2ccc(N)cc2F)ccc2c3ocnc3c(=O)n(C3CC3)c12 | 1 (≈ 2.86 µM) | 0.12 (≈ 0.343 µM) | 16 (≈ 45.8 µM) | 1.1 µg/mL | 3.05 | – |
| Cc1c(-c2cc(F)c(N)cc2F)ccc2c3ocnc3c(=O)n(C3CC3)c12 | 1 (≈ 2.72 µM) | 0.03 (≈ 0.0817 µM) | > 128 | 3 µM | 2.96 | MIC90 (Staphylococcus aureus [7]): 0.25 µg/mL (≈ 0.681 µM); IC50 (Cytochrome P450 3A4): > 30 µM; MIC (Staphylococcus aureus [2]): 0.06 µg/mL (≈ 0.163 µM); IC50 (Cytochrome P450 1A2): > 30 µM; IC50 (Cytochrome P450 2C9): > 30 µM; MIC (Staphylococcus aureus [3]): 0.5 µg/mL (≈ 1.36 µM); IC50 (Cytochrome P450 2D6): > 30 µM; IC50 (Cytochrome P450 2C19): > 30 µM; MIC (Neisseria gonorrhoeae): 0.06 µg/mL (≈ 0.163 µM); inhibition at 100 µM (hERG (KCNH2)): 3% |
| Nc1cc(F)c(-c2ccc3c4ocnc4c(=O)n(C4CC4)c3c2)cc1F | – | 2 (≈ 5.66 µM) | – | – | – | – |
| Cc1c(-c2ccc3[nH]ncc3c2)ccc2c3ocnc3c(=O)n(C3CC3)c12 | 0.5 (≈ 1.4 µM) | 0.004 (≈ 0.0112 µM) | > 16 | 1.1 µg/mL | 3.29 | – |
| Cc1c(-c2ccc3c(c2)CNC3)ccc2c3ocnc3c(=O)n(C3CC3)c12 | 0.5 (≈ 1.4 µM) | 0.12 (≈ 0.336 µM) | > 64 | 209 µg/mL | 0.75 | – |
| Cc1nc2c(=O)n(C3CC3)c3c(C)c(-c4cc(F)c(N)cc4F)ccc3c2o1 | – | 0.03 (≈ 0.0787 µM) | – | – | – | – |
| Cc1c(-c2cc(F)c(C(=O)O)cc2F)ccc2c3ocnc3c(=O)n(C3CC3)c12 | > 128 | 64 (≈ 161 µM) | – | – | – | – |
| CCn1c(=O)c2ncoc2c2ccc(-c3cc(F)c(N)cc3F)c(C)c21 | – | 2 (≈ 5.63 µM) | – | – | – | – |
| Cc1c(-c2cc(F)c(N)cc2F)ccc2c3oc(CN)nc3c(=O)n(C3CC3)c12 | – | 0.06 (≈ 0.151 µM) | > 64 | 36 µg/mL | – | IC50 (Cytochrome P450 3A4): 12.9 µM; MIC (Staphylococcus aureus [2]): 0.06 µg/mL (≈ 0.151 µM); IC50 (Cytochrome P450 1A2): 7.5 µM; IC50 (Cytochrome P450 2C9): 0.3 µM; MIC (Staphylococcus aureus [3]): 4 µg/mL (≈ 10.1 µM); IC50 (Cytochrome P450 2D6): 11.3 µM; IC50 (Cytochrome P450 2C19): 0.5 µM |
| Nc1cc(F)c(-c2cc3c(cc2F)c2ocnc2c(=O)n3C2CC2)cc1F | – | 0.25 (≈ 0.673 µM) | – | – | – | – |
| CCn1c(=O)c2ncoc2c2cc(F)c(-c3cc(F)c(N)cc3F)c(C)c21 | – | 1 (≈ 2.68 µM) | – | – | – | – |
| Cc1c(-c2ccc3nonc3c2)ccc2c3ocnc3c(=O)n(C3CC3)c12 | 4 (≈ 11.2 µM) | 0.25 (≈ 0.698 µM) | > 32 | < 9 µg/mL | 3.03 | – |
| Cc1c(-c2ccc(N)cc2)ccc2c3ocnc3c(=O)n(C3CC3)c12 | 4 (≈ 12.1 µM) | 0.5 (≈ 1.51 µM) | – | – | 2.59 | – |
| Cc1c(-c2cc(F)c(CO)cc2F)ccc2c3ocnc3c(=O)n(C3CC3)c12 | 0.25 (≈ 0.654 µM) | 0.06 (≈ 0.157 µM) | > 32 | 1.9 µg/mL | 3.14 | – |
| C[C@H]1COc2c(-c3cc(F)c(N)cc3F)ccc3c4ocnc4c(=O)n1c23 | – | 0.5 (≈ 1.35 µM) | – | – | – | – |
| Cc1c(-c2ccc(N)c(C#N)c2)ccc2c3ocnc3c(=O)n(C3CC3)c12 | 0.25 (≈ 0.701 µM) | 0.06 (≈ 0.168 µM) | > 4 | – | 2.94 | – |
| Cc1c(-c2ccc(C(C)N)cc2)ccc2c3ocnc3c(=O)n(C3CC3)c12 (configuration not stated) | 2 (≈ 5.56 µM) | 0.5 (≈ 1.39 µM) | > 32 | – | – | – |
| Cc1c(-c2ccccc2)ccc2c3ocnc3c(=O)n(C3CC3)c12 | 4 (≈ 12.6 µM) | 1 (≈ 3.16 µM) | – | – | – | – |
| Cc1c(-c2ccc3[nH]cnc3c2)ccc2c3ocnc3c(=O)n(C3CC3)c12 | 0.25 (≈ 0.701 µM) | 0.25 (≈ 0.701 µM) | > 16 | < 9 µg/mL | 3.03 | – |
| Cc1c(-c2cnc3[nH]ncc3c2)ccc2c3oc(CN)nc3c(=O)n(C3CC3)c12 | – | 0.25 (≈ 0.647 µM) | > 128 | 618 µg/mL | – | IC50 [8]: 45.1 µM; MIC (Staphylococcus aureus [2]): 2 µg/mL (≈ 5.18 µM); MIC (Staphylococcus aureus [3]): 2 µg/mL (≈ 5.18 µM) |
| Cc1c(-c2ccc(N)c(F)c2)ccc2c3ocnc3c(=O)n(C3CC3)c12 | 2 (≈ 5.72 µM) | 0.12 (≈ 0.343 µM) | > 128 | – | – | – |
| Nc1cc(F)c(-c2nc3c(cc2F)c2ocnc2c(=O)n3C2CC2)cc1F | – | 128 (≈ 344 µM) | – | – | – | – |
| Nc1cc(F)c(-c2ccc3c4ocnc4c(=O)n(C4CC4)c3c2Cl)cc1F | – | 0.25 (≈ 0.645 µM) | – | – | – | – |
| Cc1c(-c2cnc(N)cn2)ccc2c3ocnc3c(=O)n(C3CC3)c12 | > 128 | 64 (≈ 192 µM) | – | 6.8 µg/mL | 1.46 | – |
| Cc1c(-c2cnc(N)nc2)ccc2c3ocnc3c(=O)n(C3CC3)c12 | 4 (≈ 12 µM) | 1 (≈ 3 µM) | > 32 | 15 µg/mL | 1.32 | – |
